One series has as its target AChE (Electrophorus electricus, UniProt O42275). Nature of the series: AChE inhibitory assay. The format is biochemical, Electroporus electricus.
A further series has as its target BuChE (Bos taurus, UniProt P32749). The series can be described thus: BuChE inhibitory assay. The format is biochemical, bovine.
Series [1] in a line: Neurotoxicity assay, cell viability by Neutral Red method. Type of series: cell-based, human. The note with it: human, SH-SY5Y neuroblastoma cells. In outline: (§1)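 SH-SY5Y cells (passages 18–23) in DMEM with 5% FBS were seeded at 2×10^4 cells/well and grown 24 h at 37 °C, 5% CO2. Test compound came from a 1×10−2 M DMSO stock, freshly diluted in medium, and was applied for 24 h. Controls were medium alone and 120 mM K+ (death). Cells were PBS-washed, given neutral red for 3 h at 37 °C, extracted 20 min with acidified ethanol, and read at A540.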

Series [2] deals with human neuroblastoma SH‐SY5Y cells. Described as above. Type of series: cell-based. The note with it: SH‐SY5Y cells. In outline: as §1

As a reminder, the IC50 is the concentration that gives 50% inhibition. Low readings indicate inhibition by little substance, high ones a need for much substance. By viability is commonly meant a read-out of living cells in per cent, often relative to untreated cells.

Structures are written as SMILES.

Sequence of BuChE (P32749 29-602): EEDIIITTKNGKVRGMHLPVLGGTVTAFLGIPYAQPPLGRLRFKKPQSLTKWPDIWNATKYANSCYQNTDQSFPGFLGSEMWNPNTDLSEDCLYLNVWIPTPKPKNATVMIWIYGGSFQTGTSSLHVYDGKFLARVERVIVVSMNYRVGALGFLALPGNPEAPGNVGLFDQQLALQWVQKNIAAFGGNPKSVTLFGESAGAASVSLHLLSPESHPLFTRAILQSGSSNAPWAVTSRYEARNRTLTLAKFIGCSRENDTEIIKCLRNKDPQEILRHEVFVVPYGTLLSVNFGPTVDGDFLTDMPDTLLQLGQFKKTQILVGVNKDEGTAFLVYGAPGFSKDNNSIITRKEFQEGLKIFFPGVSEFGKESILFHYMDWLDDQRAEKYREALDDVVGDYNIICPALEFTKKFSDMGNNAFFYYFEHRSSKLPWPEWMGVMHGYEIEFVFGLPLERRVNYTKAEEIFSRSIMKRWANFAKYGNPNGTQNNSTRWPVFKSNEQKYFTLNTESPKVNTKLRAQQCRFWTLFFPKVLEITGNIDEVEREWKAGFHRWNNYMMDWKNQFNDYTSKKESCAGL
Sequence of AChE (O42275 24-633): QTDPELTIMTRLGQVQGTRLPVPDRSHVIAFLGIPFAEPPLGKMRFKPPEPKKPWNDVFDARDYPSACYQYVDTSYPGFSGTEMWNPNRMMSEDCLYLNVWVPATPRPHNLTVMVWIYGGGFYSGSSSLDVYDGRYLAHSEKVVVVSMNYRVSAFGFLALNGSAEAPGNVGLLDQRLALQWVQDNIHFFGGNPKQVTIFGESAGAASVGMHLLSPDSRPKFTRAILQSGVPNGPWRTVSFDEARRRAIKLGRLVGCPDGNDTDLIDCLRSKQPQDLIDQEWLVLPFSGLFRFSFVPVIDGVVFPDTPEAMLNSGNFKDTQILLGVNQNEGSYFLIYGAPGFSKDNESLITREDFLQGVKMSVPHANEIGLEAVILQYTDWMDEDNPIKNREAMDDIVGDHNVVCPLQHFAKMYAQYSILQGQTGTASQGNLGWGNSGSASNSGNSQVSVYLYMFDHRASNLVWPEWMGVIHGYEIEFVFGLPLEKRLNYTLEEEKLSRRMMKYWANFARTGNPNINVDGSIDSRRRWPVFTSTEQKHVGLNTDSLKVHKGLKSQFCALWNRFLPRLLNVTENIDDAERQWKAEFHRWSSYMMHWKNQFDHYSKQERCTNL

For the molecule `O=CNC1CC(c2ccccc2)Nc2c1ccc1cccnc21` (stereo not drawn) [4 a, N‐(2‐phenyl‐1,2,3,4‐tetrahydro‐1,10‐phenanthroline‐4‐yl) formamide], on AChE, the IC50 was more than 500 µM.

As for `O=CNC1CC(c2ccccn2)Nc2c1ccc1cccnc21` (stereo not drawn) [4 b, N‐(2‐(pyridin‐2‐yl)‐1,2,3,4‐tetrahydro‐1,10‐phenanthroline‐4‐yl) formamide], the IC50 against BuChE stood at 152.99 ± 0.01 µM; at AChE, 143.66 ± 0.02 µM.

`O=CNC1CC(c2cccnc2)Nc2c1ccc1cccnc21` (stereo not drawn) [4 c, N‐(2‐(pyridin‐3‐yl)‐1,2,3,4‐tetrahydro‐1,10‐phenanthroline‐4‐yl) formamide]: the IC50 on AChE stood at 140.2 ± 0.02 µM.

On BuChE, `O=CNC1CC(c2ccncc2)Nc2c1ccc1cccnc21` (stereo not drawn) [4 d, N‐(2‐(pyridin‐4‐yl)1,2,3,4‐tetrahydro‐1,10‐phenanthroline‐4‐yl) formamide] yielded an IC50 of 138.63 ± 0.01 µM. Moreover, in series [1], the IC50 at 24 h was 5500 µM; the viability at 24 h, 10 µM was 132 ± 25.6%; the viability at 24 h, 1 mM turned out to be 102 ± 18.9%. In series [2], the “Cytotoxicity (in words)” value is “non‐cytoxicity”. The molecule further displayed an IC50 against AChE of 63.63 ± 0.01 µM.

Take `COc1ccc(C2CC(NC=O)c3ccc4cccnc4c3N2)cc1` (stereo not drawn) [4 e, N‐(2‐(4‐methoxyphenyl)‐1,2,3,4‐tetrahydro‐1,10‐phenanthroline‐4‐yl) formamide]: in series [1], the half-maximal inhibitory concentration (IC50) at 24 h stood at 3700 µM; the viability at 24 h, 10 µM was found to be 119 ± 6.4%; the viability at 24 h, 1 mM is 78.5 ± 12.5%. The molecule also displayed a concentration for half-maximal inhibition (IC50) at AChE of 362.11 ± 0.03 µM.

On to `O=CNC1CC(c2ccc([N+](=O)[O-])cc2)Nc2c1ccc1cccnc21` (stereo not drawn) [4 g, N‐(2‐(4‐nitrophenyl)‐1,2,3,4‐tetrahydro‐1,10‐phenanthroline‐4‐yl) formamide], for which, in series [1], the IC50 at 24 h was 300 µM; the viability at 24 h, 10 µM was found to be 116 ± 5%; the viability at 24 h, 1 mM stood at 21.9 ± 3.9%. Moreover, the “Cytotoxicity (in words)” value in series [2] was “non‐cytoxicity”. The same molecule had an IC50 at AChE of 96.52 ± 0.01 µM.

For `Nc1cccc2cccnc12` [8‐amino‐quinoline, reference compound], the figures for the half-inhibitory concentration (IC50) at BuChE and against AChE were 195.08 ± 0.02 µM and 171.56 ± 0.01 µM, respectively.

The values are drawn from paper PMC6528641 (ChemistryOpen, 2019).
